Measurements taken from ChEMBL document CHEMBL3526048, “In vitro metabolism of rivoglitazone, a novel peroxisome proliferator-activated receptor γ agonist, in rat, monkey, and human liver microsomes and freshly isolated hepatocytes” (Drug Metab Dispos, 2011).

Tests used:
[1] = target: T1, UDP-glucuronosyltransferase 1A3 (Homo sapiens, UniProt P35503); experiment: (§1) Activity of human UGT1A3 expressed in microsomes isolated from baculovirus infected insect cell assessed as enzyme-mediated 5-(4-((6-hydroxy-1-methyl-1H-benzo[d]imidazol-2-yl)methoxy)benzyl)thiazolidine-2,4-dione formation at 20 uM after 4 hrs by radio-HPLC/LC-MS/MS analysis in presence of NADPH-generating system/SAM; type: ADME
T1 sequence (P35503 whole entry): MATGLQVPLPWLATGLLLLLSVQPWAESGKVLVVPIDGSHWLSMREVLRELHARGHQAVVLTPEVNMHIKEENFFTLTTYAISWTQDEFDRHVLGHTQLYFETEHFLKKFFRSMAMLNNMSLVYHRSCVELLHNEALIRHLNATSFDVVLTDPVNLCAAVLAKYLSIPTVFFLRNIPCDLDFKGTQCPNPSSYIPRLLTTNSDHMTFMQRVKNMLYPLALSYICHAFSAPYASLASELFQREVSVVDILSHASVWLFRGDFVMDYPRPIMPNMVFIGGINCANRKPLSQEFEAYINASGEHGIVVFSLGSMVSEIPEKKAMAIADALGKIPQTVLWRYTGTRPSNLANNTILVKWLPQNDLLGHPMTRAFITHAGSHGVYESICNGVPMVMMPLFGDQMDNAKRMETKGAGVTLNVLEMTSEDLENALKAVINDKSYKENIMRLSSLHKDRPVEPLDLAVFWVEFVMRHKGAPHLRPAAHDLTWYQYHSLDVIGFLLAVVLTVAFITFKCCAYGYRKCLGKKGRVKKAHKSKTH

[2] = target: T2, UDP-glucuronosyltransferase 2B7 (Homo sapiens, UniProt P16662); experiment: Activity of human UGT2B7 expressed in microsomes isolated from baculovirus infected insect cell assessed as enzyme-mediated 5-(4-((6-methoxy-1H-benzo[d]imidazol-2-yl)methoxy)benzyl)thiazolidine-2,4-dione formation at 20 uM after 4 hrs by radio-HPLC/LC-MS/MS analysis in presence of NADPH-generating system and NADPH-generating system/SAM in presence of UDPGA and UDPGA/SAM; type: ADME
T2 sequence (P16662 whole entry): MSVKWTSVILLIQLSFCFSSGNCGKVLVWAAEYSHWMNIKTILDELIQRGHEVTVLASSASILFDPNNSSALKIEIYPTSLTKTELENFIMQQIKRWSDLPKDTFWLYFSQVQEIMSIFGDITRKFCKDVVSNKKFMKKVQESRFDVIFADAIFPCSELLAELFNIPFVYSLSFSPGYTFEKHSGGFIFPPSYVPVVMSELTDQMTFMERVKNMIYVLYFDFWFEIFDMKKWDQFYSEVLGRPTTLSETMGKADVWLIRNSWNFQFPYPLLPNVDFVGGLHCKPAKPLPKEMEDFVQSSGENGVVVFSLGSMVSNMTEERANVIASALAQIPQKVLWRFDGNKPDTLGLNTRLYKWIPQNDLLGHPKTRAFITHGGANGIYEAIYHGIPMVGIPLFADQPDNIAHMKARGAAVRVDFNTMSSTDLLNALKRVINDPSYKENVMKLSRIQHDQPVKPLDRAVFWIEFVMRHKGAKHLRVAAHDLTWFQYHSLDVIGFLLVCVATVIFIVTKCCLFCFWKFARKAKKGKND

Cytochrome P450 3A5 [3] = target: T3, Cytochrome P450 3A5 (Homo sapiens, UniProt P20815); experiment: as §1, with “human CYP3A5” for “human UGT1A3”, “after 2” for “after 4”, “NADPH-generating system and NADPH-generating” for “NADPH-generating”; type: ADME
T3 sequence (P20815 whole entry): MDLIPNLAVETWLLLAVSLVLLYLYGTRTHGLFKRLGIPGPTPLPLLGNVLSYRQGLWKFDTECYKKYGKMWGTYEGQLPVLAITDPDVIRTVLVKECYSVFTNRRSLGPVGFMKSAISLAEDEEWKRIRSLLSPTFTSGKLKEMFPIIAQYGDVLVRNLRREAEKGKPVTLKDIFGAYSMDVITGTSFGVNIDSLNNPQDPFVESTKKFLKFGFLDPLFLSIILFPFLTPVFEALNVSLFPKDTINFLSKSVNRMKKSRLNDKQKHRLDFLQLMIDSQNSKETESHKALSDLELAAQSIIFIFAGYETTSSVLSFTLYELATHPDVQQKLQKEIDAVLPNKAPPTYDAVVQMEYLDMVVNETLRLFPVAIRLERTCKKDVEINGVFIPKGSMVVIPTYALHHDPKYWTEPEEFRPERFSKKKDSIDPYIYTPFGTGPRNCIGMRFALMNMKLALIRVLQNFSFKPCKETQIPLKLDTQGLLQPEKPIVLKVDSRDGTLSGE
Outline: (§2)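 cDNA-expressed human CYP3A5 in baculovirus-insect-cell microsomes (1 mg/ml protein) was incubated with [¹⁴C]rivoglitazone (20 μM) in 50 mM potassium phosphate (pH 7.4) or 100 mM Tris-HCl (pH 7.5). NADPH-generating system: 2 mM NADP⁺, 20 mM glucose 6-phosphate, 2 units/ml G6PDH, 10 mM MgCl₂. Incubation ran 2 h at 37°C with shaking; insect-cell control supersomes served as control. Acetonitrile stop, supernatant concentrated, then radio-HPLC, LC-MS and LC-MS/MS.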

[4] = Drug metabolism in rat hepatocytes assessed as formation of 2-amino-3-((1-carboxy-2-(4-((6-methoxy-1-methyl-1H-benzo[d]imidazol-2-yl)methoxy)phenyl)ethyl)disulfanyl)propanoic acid at 30 uM after 3 hrs by radio-HPLC/LC-MS/MS analysis; type: ADME, cell-based, Hepatocyte
[5] = target: T1, UDP-glucuronosyltransferase 1A3; experiment: Activity of human UGT1A3 expressed in microsomes isolated from baculovirus infected insect cell assessed as enzyme-mediated 2-((4-((2,4-dioxothiazolidin-5-yl)methyl)phenoxy)methyl)-1-methyl-1H-benzo[d]imidazol-6-yl hydrogen sulfate formation at 20 uM after 4 hrs by radio-HPLC/LC-MS/MS analysis; type: ADME
Outline: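 Alamethicin (50 μg/mg protein, 15 min on ice) pretreated expressed human UGT microsomes (1 mg/ml protein) from baculovirus-infected insect cells. Incubation with [¹⁴C]rivoglitazone (20 μM) in 100 mM Tris-HCl (pH 7.5) with 10 mM MgCl₂, started by 5 mM UDPGA, 4 h at 37°C with shaking. UGT insect-cell control supersomes were run alongside. Acetonitrile stop, concentrated supernatant analysed by radio-HPLC, LC-MS and LC-MS/MS.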

[6] = target: T4, UDP-glucuronosyltransferase 1A4 (Homo sapiens, UniProt P22310); experiment: Activity of human UGT1A4 expressed in microsomes isolated from baculovirus infected insect cell assessed as enzyme-mediated (2S,3S,4S,5R,6R)-6-((1-carboxy-2-(4-((6-methoxy-1-methyl-1H-benzo[d]imidazol-2-yl)methoxy)phenyl)ethylthio)carbonylamino)-3,4,5-trihydroxytetrahydro-2H-pyran-2-carboxylic acid formation at 20 uM after 4 hrs by radio-HPLC/LC-MS/MS analysis in presence of UDPGA; type: ADME
T4 sequence (P22310 whole entry): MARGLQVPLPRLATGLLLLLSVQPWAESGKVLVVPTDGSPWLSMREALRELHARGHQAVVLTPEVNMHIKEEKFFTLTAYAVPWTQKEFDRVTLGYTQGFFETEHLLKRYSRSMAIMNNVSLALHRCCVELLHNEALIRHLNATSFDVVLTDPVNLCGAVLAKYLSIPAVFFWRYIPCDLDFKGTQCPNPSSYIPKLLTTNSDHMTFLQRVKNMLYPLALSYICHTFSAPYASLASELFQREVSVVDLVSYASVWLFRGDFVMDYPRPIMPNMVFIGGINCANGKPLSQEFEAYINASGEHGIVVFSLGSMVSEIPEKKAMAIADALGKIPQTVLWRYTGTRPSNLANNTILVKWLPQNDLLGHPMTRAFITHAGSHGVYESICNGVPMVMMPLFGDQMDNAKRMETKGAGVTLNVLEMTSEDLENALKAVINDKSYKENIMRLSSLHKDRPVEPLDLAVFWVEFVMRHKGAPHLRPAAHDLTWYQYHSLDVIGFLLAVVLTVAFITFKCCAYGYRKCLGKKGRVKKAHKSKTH

[7] = target: T2, UDP-glucuronosyltransferase 2B7; experiment: Activity of human UGT2B7 expressed in microsomes isolated from baculovirus infected insect cell assessed as enzyme-mediated 3-(4-((6-methoxy-1-methyl-1H-benzo[d]imidazol-2-yl)methoxy)phenyl)-2-(methylthio)propanamide formation at 20 uM after 4 hrs by radio-HPLC/LC-MS/MS analysis in presence of NADPH-generating system/SAM in presence of UDPGA and UDPGA/SAM; type: ADME
Cytochrome P450 3A5 [8] = target: T3, Cytochrome P450 3A5; experiment: Activity of human CYP3A5 expressed in microsomes isolated from baculovirus infected insect cell assessed as enzyme-mediated 5-hydroxy-5-(4-((6-methoxy-1-methyl-1H-benzo[d]imidazol-2-yl)methoxy)benzyl)thiazolidine-2,4-dione formation at 20 uM after 2 hrs by radio-HPLC/LC-MS/MS analysis in presence of NADPH-generating system and NADPH-generating system/SAM; type: ADME; outline: as §2

COc1ccc2nc(COc3ccc(C[14CH]4SC(=O)NC4=O)cc3)n(C)c2c1.Cl (racemic)
Drug metabolism [1]: metabolite_not_detected | Drug metabolism [2]: metabolite_not_detected | Drug metabolism (Cytochrome P450 3A5 [3]): metabolite_detected | Drug metabolism [4]: metabolite_not_detected | Drug metabolism [5]: metabolite_not_detected | Drug metabolism [6]: metabolite_not_detected | Drug metabolism [7]: metabolite_not_detected | Drug metabolism (Cytochrome P450 3A5 [8]): metabolite_detected
